Measurements published in ChEMBL document CHEMBL1137298, “2-triazole-substituted adenosines: a new class of selective A3 adenosine receptor agonists, partial agonists, and antagonists” (J Med Chem, 2006).
Calls of active or inactive are those of the source. No cut-off for these calls is given here.

Experiments:
Adenosine receptor A1 = target: T1, Adenosine receptor A1 (Homo sapiens, UniProt P30542); assay: Displacement of [3H]CCPA from human Adenosine A1 receptor expressed in CHO cells; assay type: cell-based
T1 sequence (P30542 whole entry): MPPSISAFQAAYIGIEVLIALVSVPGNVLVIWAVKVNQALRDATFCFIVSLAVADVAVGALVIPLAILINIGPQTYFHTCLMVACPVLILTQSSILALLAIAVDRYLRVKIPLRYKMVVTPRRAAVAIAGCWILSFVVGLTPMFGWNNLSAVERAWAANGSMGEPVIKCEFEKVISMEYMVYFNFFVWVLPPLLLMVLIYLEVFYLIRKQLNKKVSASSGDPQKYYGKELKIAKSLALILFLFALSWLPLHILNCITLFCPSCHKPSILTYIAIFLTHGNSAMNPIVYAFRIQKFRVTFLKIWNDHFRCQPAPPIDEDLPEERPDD

Adenosine receptor A2a [1] = target: T2, Adenosine receptor A2a (Homo sapiens, UniProt P29274); assay: Inhibition of [3H]CGS21680 binding to human Adenosine A2A receptor expressed in CHO cells at 10 uM; assay type: cell-based
T2 sequence (P29274 whole entry): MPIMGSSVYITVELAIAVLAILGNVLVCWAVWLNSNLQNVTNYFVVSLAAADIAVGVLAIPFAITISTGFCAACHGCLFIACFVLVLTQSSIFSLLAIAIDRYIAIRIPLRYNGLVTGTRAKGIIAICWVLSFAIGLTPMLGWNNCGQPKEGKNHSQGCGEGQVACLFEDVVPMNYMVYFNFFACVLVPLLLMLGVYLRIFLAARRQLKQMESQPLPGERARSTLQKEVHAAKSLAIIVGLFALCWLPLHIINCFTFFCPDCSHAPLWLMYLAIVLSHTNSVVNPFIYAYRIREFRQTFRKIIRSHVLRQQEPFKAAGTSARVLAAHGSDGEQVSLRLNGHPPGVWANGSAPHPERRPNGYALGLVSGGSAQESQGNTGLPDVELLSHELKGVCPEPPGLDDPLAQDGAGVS
In short: (§1)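 Membranes from CHO cells stably transfected with human A1AR (radioligand [3H]CCPA) or human A2AAR (radioligand [3H]CGS21680), in Tris-HCl pH 7.4/MgCl2/EDTA buffer with adenosine deaminase. Compound tested at a fixed 10 µM. Result expressed as percent displacement of radioligand, n = 3 unless otherwise noted.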

[2] = target: Adenosine receptors; A1 & A3 (Homo sapiens) (UniProt P30542+P0DMS8); assay: Selectivity for human adenosine A3 over human adenosine A1 receptor; assay type: protein assay
Adenosine receptor A3 [3] = target: T3, Adenosine receptor A3 (Homo sapiens, UniProt P0DMS8); assay: Displacement of [125I]AB-MECA from human Adenosine A3 receptor expressed in CHO cells; assay type: cell-based
T3 sequence (P0DMS8 whole entry): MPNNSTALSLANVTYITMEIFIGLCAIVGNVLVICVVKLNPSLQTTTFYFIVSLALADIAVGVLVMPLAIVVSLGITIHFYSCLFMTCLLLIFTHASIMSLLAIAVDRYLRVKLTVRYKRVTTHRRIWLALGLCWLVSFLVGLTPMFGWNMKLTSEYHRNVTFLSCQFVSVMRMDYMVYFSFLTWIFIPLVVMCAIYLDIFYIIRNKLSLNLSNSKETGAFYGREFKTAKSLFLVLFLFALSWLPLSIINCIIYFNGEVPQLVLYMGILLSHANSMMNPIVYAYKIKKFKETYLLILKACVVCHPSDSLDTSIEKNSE

[4] = target: Adenosine receptor A2b (Homo sapiens) (UniProt P29275); assay: Activity at human adenosine A2B receptor in CHO cells assessed as stimulation of cAMP production relative to NECA at 10 uM
Adenosine receptor A3 [5] = target: T4, Adenosine receptor A3 (Rattus norvegicus, UniProt P28647); assay: Displacement of [125I]AB-MECA from rat Adenosine A3 receptor expressed in CHO cells; assay type: cell-based
T4 sequence (P28647 whole entry): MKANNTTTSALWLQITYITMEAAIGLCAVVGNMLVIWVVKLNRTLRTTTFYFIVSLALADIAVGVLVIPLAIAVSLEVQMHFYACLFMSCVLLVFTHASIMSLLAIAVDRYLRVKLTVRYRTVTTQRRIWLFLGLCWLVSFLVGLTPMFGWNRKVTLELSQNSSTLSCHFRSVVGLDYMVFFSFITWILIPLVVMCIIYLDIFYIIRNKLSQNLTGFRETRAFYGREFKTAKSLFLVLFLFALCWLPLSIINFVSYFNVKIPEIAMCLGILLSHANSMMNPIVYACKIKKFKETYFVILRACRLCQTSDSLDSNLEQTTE
In short: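 Membranes from CHO cells expressing rat A3AR, prepared in 50 mM Tris-HCl pH 7.4 with 10 mM MgCl2, 1 mM EDTA and 3 units/mL adenosine deaminase. Incubated with [125I]AB-MECA (0.5 nM final) and increasing compound concentrations for 60 min at 25 °C. Nonspecific binding defined with 10 µM NECA. GF/B filtration, gamma counting, Ki derived.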

Adenosine receptor A2a [6] = target: T2, Adenosine receptor A2a; assay: Displacement of [3H]CGS-21680 from human Adenosine A2A receptor expressed in CHO cells; assay type: cell-based
[7] = target: T5, Adenosine receptor A1 (Homo sapiens) (UniProt P30542); assay: Inhibition of [3H]CCPA binding to human Adenosine A1 receptor expressed in CHO cells at 10 uM; assay type: cell-based; in short: as §1
T5 sequence (whole entry): T1 sequence (P30542 whole entry)

SMILES	Ki (Adenosine receptor A1) [nM]	inhibition (Adenosine receptor A2a [1]) [%]	Selectivity ratio [2]	Ki (Adenosine receptor A3 [3]) [nM]	Activity [4]	Ki (Adenosine receptor A3 [5]) [nM]	Ki (Adenosine receptor A2a [6]) [nM]	inhibition [7] [%]
CNc1nc(-n2cc(CC3CCCCC3)nn2)nc2c1ncn2[C@@H]1O[C@H](CO)[C@@H](O)[C@H]1O	1430	16	67	21.3	< 50%			
CCCCc1cn(-c2nc(NC)c3ncn([C@@H]4O[C@H](CO)[C@@H](O)[C@H]4O)c3n2)nn1		23	72	11.7	inactive			
CNc1nc(N=[N+]=[N-])nc2c1ncn2[C@@H]1O[C@H](CO)[C@@H](O)[C@H]1O		23			< 50%			
CNc1nc(-n2cc(CN(C)C)nn2)nc2c1ncn2[C@@H]1O[C@H](CO)[C@@H](O)[C@H]1O	3800	6		117	inactive	> 10000		
COc1ccc(Cl)cc1CNc1nc(-n2cc(CC3CCCC3)nn2)nc2c1ncn2[C@@H]1O[C@H](CO)[C@@H](O)[C@H]1O	830			18			6000	
CCNC(=O)[C@H]1O[C@@H](n2cnc3c(NC)nc(-n4cc(-c5ccccn5)nn4)nc32)[C@H](O)[C@@H]1O	1640	45	910	1.8	< 50%			
CCNC(=O)[C@H]1O[C@@H](n2cnc3c(NC)nc(-n4ccnn4)nc32)[C@H](O)[C@@H]1O	590	18		2.1	inactive			
CNc1nc(-c2cn(Cc3ccccc3)nn2)nc2c1ncn2[C@@H]1O[C@H](CO)[C@@H](O)[C@H]1O	770	21		53.9	< 50%			
CCNC(=O)[C@H]1O[C@@H](n2cnc3c(NC)nc(-n4cc(Cc5ccccc5)nn4)nc32)[C@H](O)[C@@H]1O	510	33		2.8	50%			
CCCOc1ccc(-c2cn(-c3nc(NC)c4ncn([C@@H]5O[C@H](CO)[C@@H](O)[C@H]5O)c4n3)nn2)cc1		14		25.2	< 50%	> 10000		49
CNc1nc(-n2cc(Cc3ccccc3)nn2)nc2c1ncn2[C@@H]1O[C@H](CO)[C@@H](O)[C@H]1O	589	20		9.5	< 50%	1790		

Results, then the molecule that gave them:

Ki (Adenosine receptor A1) [nM]	inhibition (Adenosine receptor A2a [1]) [%]	Selectivity ratio [2]	Ki (Adenosine receptor A3 [3]) [nM]	Activity [4]	Ki (Adenosine receptor A3 [5]) [nM]	Ki (Adenosine receptor A2a [6]) [nM]	inhibition [7] [%]	SMILES
	18			50%				CCNC(=O)[C@H]1O[C@@H](n2cnc3c(NC)nc(N=[N+]=[N-])nc32)[C@H](O)[C@@H]1O
2920	18		13.8	< 50%				CCc1cn(-c2nc(NC)c3ncn([C@@H]4O[C@H](CO)[C@@H](O)[C@H]4O)c3n2)nn1
1270	14		45	inactive				CNc1nc(-n2cc(CCO)nn2)nc2c1ncn2[C@@H]1O[C@H](CO)[C@@H](O)[C@H]1O
956	39		81.1	< 50%				CNc1nc(-c2cn(Cc3cccc(Cl)c3)nn2)nc2c1ncn2[C@@H]1O[C@H](CO)[C@@H](O)[C@H]1O
1000	13		10.4					CNc1nc(-n2ccnn2)nc2c1ncn2[C@@H]1O[C@H](CO)[C@@H](O)[C@H]1O
1250	36		11.5	< 50%				CCNC(=O)[C@H]1O[C@@H](n2cnc3c(NC)nc(-n4cc(CC5CCCC5)nn4)nc32)[C@H](O)[C@@H]1O
	5		14.9	inactive			36	CNc1nc(-n2cc(-c3ccccc3)nn2)nc2c1ncn2[C@@H]1O[C@H](CO)[C@@H](O)[C@H]1O
335	39	260	1.3	< 50%	312			CNc1nc(-n2cc(CC3CCCC3)nn2)nc2c1ncn2[C@@H]1O[C@H](CO)[C@@H](O)[C@H]1O
750	43		5.6	inactive				CCCCc1cn(-c2nc(NC)c3ncn([C@@H]4O[C@H](C(=O)NCC)[C@@H](O)[C@H]4O)c3n2)nn1
957	43		86.1	< 50%				CNc1nc(-c2cn(Cc3cccc(OC)c3)nn2)nc2c1ncn2[C@@H]1O[C@H](CO)[C@@H](O)[C@H]1O
1970	40		10.3	inactive	> 10000			CNc1nc(-n2cc(-c3ccccn3)nn2)nc2c1ncn2[C@@H]1O[C@H](CO)[C@@H](O)[C@H]1O
